Eleven compounds from ChEMBL document CHEMBL3861953 (J Med Chem, 2016) can be followed below.

Broadly, the IC50 is the concentration that gives 50% inhibition. A word on the MIC: it is the lowest concentration that inhibits growth of the organism.

Structures are written as SMILES. ≈ marks a conversion by molar mass, not a printed value. Calls of active or inactive are those of the source. The calls are words filed in the database; no cut-off is given here.

Tested on in the first data set: not listed separately
Kind of data set: Inhibition of recombinant Mycobacterium tuberculosis InhA expressed in Escherichia coli Rosetta (DE3) pLysS using 2-trans-decenoyl-N-acetylcyste-amine as substrate in presence of NADH by spectrophotometric method.
Conditions: not given
In outline:
(§1)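 His-tagged InhA purified by Ni-chelate then gel filtration. Assay at 25 °C in 30 mM PIPES, 150 mM NaCl, 1 mM EDTA, pH 6.8 with 200 µM trans-2-decenoyl-N-acetylcysteamine, 100 µM NADH, 1 µg enzyme. Initial rate of A340 decrease over 120 s. DMSO 0.1%; triplicates; triclosan positive control.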
Turning to `Cc1ccc(/C=C2\SC(=S)N([C@H](Cc3c[nH]c4ccccc34)C(=O)O)C2=O)c2ccccc12`, the IC50 is 11 µM.
Turning to `Oc1cc(Cl)ccc1Oc1ccc(Cl)cc1Cl` [TRICLOSAN], the IC50 amounted to 6.1 µM.
For the compound `CCCc1ccc(/C=C2\SC(=S)N([C@@H](Cc3c[nH]c4ccccc34)C(=O)O)C2=O)cc1`, the IC50 was 13 µM.
As for `CCCCC(C(=O)O)N1C(=O)/C(=C/c2ccc(N(C)C)c3ccccc23)SC1=S` (racemic), the IC50 was 24.4 µM.
Turning to `O=C(O)[C@H](Cc1c[nH]c2ccccc12)N1C(=O)/C(=C/c2ccc(N(CCCl)CCCl)cc2)SC1=S`, the concentration for half-maximal inhibition (IC50) amounted to 12.2 µM.
Consider `CCCc1ccc(/C=C2\SC(=S)N([C@H](Cc3c[nH]c4ccccc34)C(=O)O)C2=O)cc1`, for which the IC50 worked out at 13 µM.

In the next data set the test system is Klebsiella pneumoniae. Kind of data set: Toxicity against Klebsiella pneumoniae at 10 uM.
Conditions: not given
Regarding `Cc1ccc(/C=C2\SC(=S)N([C@H](Cc3c[nH]c4ccccc34)C(=O)O)C2=O)c2ccccc12`, the Activity result is “Non-Toxic”.
Take `CCCc1ccc(/C=C2\SC(=S)N([C@@H](Cc3c[nH]c4ccccc34)C(=O)O)C2=O)cc1`: the Activity entry is reported as “Non-Toxic”.
As for `O=C(O)[C@H](Cc1c[nH]c2ccccc12)N1C(=O)/C(=C/c2ccc(N(CCCl)CCCl)cc2)SC1=S`, the Activity result is listed as “Non-Toxic”.
On to `CCCc1ccc(/C=C2\SC(=S)N([C@H](Cc3c[nH]c4ccccc34)C(=O)O)C2=O)cc1`, for which the Activity entry is given as “Non-Toxic”.

The next data set deals with Mycobacterium tuberculosis. Kind of data set: Inhibition of recombinant Mycobacterium tuberculosis InhA expressed in Escherichia coli Rosetta (DE3) pLysS at 30 uM using 2-trans-decenoyl-N-acetylcyste-amine as substrate measured for 120 sec in presence of NADH by spectrophotometric method.
Conditions: not given
In outline: as §1
Turning to `CN(C)c1ccc(/C=C2\SC(=S)N([C@@H](Cc3c[nH]c4ccccc34)C(=O)O)C2=O)cc1` (stereo in doubt; 12), the inhibition entry was “Active”.
For the compound `CC(C)C[C@@H](C(=O)O)N1C(=O)/C(=C/c2ccc(N(C)C)c3ccccc23)SC1=S`, the inhibition result is “Active”.
Turning to `CC(C)C[C@H](C(=O)O)N1C(=O)/C(=C/c2ccc(N(C)C)c3ccccc23)SC1=S`, the inhibition entry is “Active”.
On to `CN(C)c1ccc(/C=C2\SC(=S)N([C@@H](Cc3c[nH]c4ccccc34)C(=O)O)C2=O)cc1` (stereo in doubt; 24), for which the inhibition result is “Active”.
Still for that read-out and setting: for `Cc1ccc(/C=C2\SC(=S)N([C@H](Cc3c[nH]c4ccccc34)C(=O)O)C2=O)c2ccccc12` the value was “Active”; for `CCCc1ccc(/C=C2\SC(=S)N([C@@H](Cc3c[nH]c4ccccc34)C(=O)O)C2=O)cc1`, “Active”; for `CCCCC(C(=O)O)N1C(=O)/C(=C/c2ccc(N(C)C)c3ccccc23)SC1=S` (racemic), “Active”.
With `O=C(O)[C@H](Cc1c[nH]c2ccccc12)N1C(=O)/C(=C/c2ccc(N(CCCl)CCCl)cc2)SC1=S`, the inhibition result is “Active”.
Same read-out and setting: for `CCCc1ccc(/C=C2\SC(=S)N([C@H](Cc3c[nH]c4ccccc34)C(=O)O)C2=O)cc1` the value was “Active”.

The subject of a further data set is Enterococcus faecalis. Kind of data set: Antimicrobial activity against Enterococcus faecalis ATCC 29212 assessed as inhibition of bacterial growth measured after 24 hrs using p-iodonitrotetrazolium violet by broth dilution method. The class given is functional. The note with it: ATCC 29212, 24 h. Summed up:
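E. faecalis ATCC 29212 in Mueller-Hinton broth. Compounds were taken up at 2 mg/ml in DMSO (stock) and doubling dilutions were made in MHB. Inoculum was 1-5 × 10^5 final, incubated 37°C for 24 h, with sterility, growth and DMSO solvent controls. Growth was read by reduction of INT (2 mg/ml solution, several hours) to formazan. MIC was the lowest concentration with no red-purple colour or visible turbidity.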
A general note: Dilution methods test growth across graded concentrations, often in twofold steps.
With `Cc1ccc(/C=C2\SC(=S)N([C@H](Cc3c[nH]c4ccccc34)C(=O)O)C2=O)c2ccccc12`, the MIC came to 5.2 µM (≈ 2.46 µg/mL).

A further data set concerns Mycobacterium marinum. Kind of data set: Antimycobacterial activity against LuxABCDE expressing Mycobacterium marinum measured after 48 hrs by luminescence based serial dilution assay. The format is functional. The note with it: Mycobacterium marinum, 48 h; read-out: MIC. In outline:
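LuxABCDE-expressing M. marinum was grown shaking at 32°C in 7H9 with OADC to OD600 0.8-1. 10^5 bacteria per well were exposed to compounds (submicromolar to submillimolar) in 7H9 with 0.5% v/v DMSO at 32°C. Luminescence was followed for 48 h, with amikacin 10 µM as control. MIC was the lowest concentration giving significant signal reduction versus DMSO control at 48 h.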
Take `NCC[C@H](O)C(=O)N[C@@H]1C[C@H](N)[C@@H](O[C@H]2O[C@H](CN)[C@@H](O)[C@H](O)[C@H]2O)[C@H](O)[C@H]1O[C@H]1O[C@H](CO)[C@@H](O)[C@H](N)[C@H]1O` [AMIKACIN]: the minimal inhibitory concentration (MIC) is 1.7 µM (≈ 0.996 µg/mL).
As for `Cc1ccc(/C=C2\SC(=S)N([C@H](Cc3c[nH]c4ccccc34)C(=O)O)C2=O)c2ccccc12`, the minimal inhibitory concentration (MIC) stood at 2.11 µM (≈ 0.997 µg/mL).
As to `Oc1cc(Cl)ccc1Oc1ccc(Cl)cc1Cl` [TRICLOSAN], the MIC worked out at 8.63 µM (≈ 2.5 µg/mL).
Turning to `CCCc1ccc(/C=C2\SC(=S)N([C@@H](Cc3c[nH]c4ccccc34)C(=O)O)C2=O)cc1`, the MIC was 22.2 µM (≈ 10 µg/mL).
`CCCCC(C(=O)O)N1C(=O)/C(=C/c2ccc(N(C)C)c3ccccc23)SC1=S` (racemic): the MIC came out at 2.33 µM (≈ 0.999 µg/mL).
Consider `O=C(O)[C@H](Cc1c[nH]c2ccccc12)N1C(=O)/C(=C/c2ccc(N(CCCl)CCCl)cc2)SC1=S`, for which the MIC was 1.82 µM (≈ 0.998 µg/mL).
Regarding `CCCc1ccc(/C=C2\SC(=S)N([C@H](Cc3c[nH]c4ccccc34)C(=O)O)C2=O)cc1`, the MIC is 55.5 µM (≈ 25 µg/mL).

The next data set relates to Mycobacterium marinum. Kind of data set: Antivirulence activity against Mycobacterium marinum assessed as Dictyostelium discoideum phagocytic plaque formation at 10 uM preincubated for 2 to 3 hrs followed by Dictyostelium discoideum addition measured after 5 to 9 days in presence of Klebsiella pneumoniae relative to control. The format is functional.
Conditions: not given
Summed up:
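Mixed lawn of mid-log Mm pellet resuspended in equal volume of overnight non-virulent Kp culture diluted 10-5; 50 µl spread on SM agar containing compound (10 µM), dried 2-3 h, then 103 Dictyostelium cells added. Incubated 5-9 days at 25 °C; phagocytic plaque diameter scored 0-4 versus DMSO control.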
Take `CN(C)c1ccc(/C=C2\SC(=S)N([C@@H](Cc3c[nH]c4ccccc34)C(=O)O)C2=O)cc1` (stereo in doubt; 24): the result was Active.
For the compound `Cc1ccc(/C=C2\SC(=S)N([C@H](Cc3c[nH]c4ccccc34)C(=O)O)C2=O)c2ccccc12`, the outcome was Active.
As to `CCCc1ccc(/C=C2\SC(=S)N([C@@H](Cc3c[nH]c4ccccc34)C(=O)O)C2=O)cc1`, the result was Active.
Take `O=C(O)[C@H](Cc1c[nH]c2ccccc12)N1C(=O)/C(=C/c2ccc(N(CCCl)CCCl)cc2)SC1=S`: the outcome was Active.
Consider `CCCc1ccc(/C=C2\SC(=S)N([C@H](Cc3c[nH]c4ccccc34)C(=O)O)C2=O)cc1`, for which the outcome was Active.

Tested on in the next data set: not listed separately
Kind of data set: Toxicity against Dictyostelium discoideum at 10 uM.
Conditions: not given
Take `Cc1ccc(/C=C2\SC(=S)N([C@H](Cc3c[nH]c4ccccc34)C(=O)O)C2=O)c2ccccc12`: the Activity entry is “Non-Toxic”.
As to `CCCc1ccc(/C=C2\SC(=S)N([C@@H](Cc3c[nH]c4ccccc34)C(=O)O)C2=O)cc1`, the Activity entry is reported as “Non-Toxic”.
For `O=C(O)[C@H](Cc1c[nH]c2ccccc12)N1C(=O)/C(=C/c2ccc(N(CCCl)CCCl)cc2)SC1=S`, the Activity entry was “Non-Toxic”.
Consider `CCCc1ccc(/C=C2\SC(=S)N([C@H](Cc3c[nH]c4ccccc34)C(=O)O)C2=O)cc1`, for which the Activity result was “Non-Toxic”.
